Data published in ChEMBL document CHEMBL1124104, “(Acyloxy)benzophenones and (acyloxy)-4-pyrones. A new class of inhibitors of human neutrophil elastase” (J Med Chem, 1988).

Assays:
[1] = target: T1, Neutrophil elastase (Homo sapiens, UniProt P08246); experiment: Inhibitory activity against human leukocyte elastase at 10e-7 M
T1 sequence (P08246 whole entry): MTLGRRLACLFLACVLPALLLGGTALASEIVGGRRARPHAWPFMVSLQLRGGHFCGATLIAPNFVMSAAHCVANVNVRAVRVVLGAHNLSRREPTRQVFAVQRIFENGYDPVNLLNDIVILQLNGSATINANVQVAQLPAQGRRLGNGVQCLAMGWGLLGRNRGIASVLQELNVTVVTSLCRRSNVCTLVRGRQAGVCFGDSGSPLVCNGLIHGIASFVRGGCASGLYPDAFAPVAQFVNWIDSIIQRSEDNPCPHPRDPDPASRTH

[2] = target: T1, Neutrophil elastase; experiment: Inhibitory activity against human leukocyte elastase at 10e-6 M
[3] = target: T1, Neutrophil elastase; experiment: Inhibitory activity against human leukocyte elastase; No inhibition at 1x10E-2 M
Outline: (§1)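 HLE activity followed as rise in absorbance at 410 nm from nitroanilide release; substrate (methoxysuccinyl)Ala-Ala-Pro-Val nitroanilide at 10⁻⁴ M. Run in 0.2 M Tris, pH 8.0, 30 °C. Inhibitors and substrate dissolved in DMSO, which made up 10% of the final medium. Enzyme titrated to give 0.12 OD unit/min per 10 mm path.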

[4] = target: T1, Neutrophil elastase; experiment: Inhibitory activity against human leukocyte elastase at 10e-5 M; outline: as §1
[5] = target: T2, Neutrophil elastase (Homo sapiens) (UniProt P08246); experiment: Inhibitory activity against [14C]elastin hydrolysis at 3 uM concentration and 1h.
T2 sequence (whole entry): T1 sequence (P08246 whole entry)
Outline: (§2)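 Elastase digestion of [¹⁴C]elastin, quantitated by radiolabel release (method of Bielefeld et al.). Substrate, inhibitor and elastase were all present for the whole run, and % inhibition was read at 1, 2 and 3 h.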

[6] = target: T2, Neutrophil elastase (Homo sapiens); experiment: Inhibitory activity against [14C]elastin hydrolysis at 3 uM concentration and 2 hr.; outline: as §2
[7] = target: T2, Neutrophil elastase (Homo sapiens); experiment: Inhibitory activity against [14C]-Elastin hydrolysis at 3 uM concentration and 3h.; outline: as §2
[8] = target: T2, Neutrophil elastase (Homo sapiens); experiment: Inhibitory activity against [14C]elastin hydrolysis at 1 uM concentration and 1h.; outline: as §2
[9] = target: T2, Neutrophil elastase (Homo sapiens); experiment: Inhibitory activity against [14C]elastin hydrolysis at 1 uM concentration and 2 hr.; outline: as §2
[10] = target: T2, Neutrophil elastase (Homo sapiens); experiment: Inhibitory activity against [14C]elastin hydrolysis at 2 uM concentration and 1h.; outline: as §2
[11] = target: T2, Neutrophil elastase (Homo sapiens); experiment: Inhibitory activity against [14C]-Elastin hydrolysis at 2 uM concentration and 2 hr.; outline: as §2
[12] = target: T2, Neutrophil elastase (Homo sapiens); experiment: Inhibitory activity against [14C]-Elastin hydrolysis at 2 uM concentration and 3h.; outline: as §2

| IC50 [1] [µM] | IC50 [2] [µM] | SMILES | other results |
| --- | --- | --- | --- |
| 0.11 | – | CCCCCCCCCCCCCCCC(=O)OCc1cc(=O)c(OC(=O)C(C)(C)C)co1 | – |
| 0.45 | – | CC(C)(C)C(=O)Oc1ccc(Oc2ccc(OC(=O)C(C)(C)C)cc2)cc1 | – |
| – | 6.2 | CCC(=O)Oc1ccc(C(=O)c2ccccc2)cc1 | – |
| 0.14 | – | CC(C)(C)C(=O)Oc1ccc(C(=O)c2ccc(Cl)cc2)cc1 | – |
| – | – | CC1(C)Cc2cc(C(=O)c3ccccc3)ccc2OC1=O | IC50 [3]: No inhibition |
| 0.3 | – | CCCCCCCC/C=C/CCCCCCCC(=O)OCc1cc(=O)c(OC(=O)C(C)(C)C)co1 | – |
| – | – | CCCCCCCC/C=C/CCCCCCCC(=O)OCc1cc(=O)c(OC(=O)[C@]23C[C@H]4C[C@H](C[C@H](C4)C2)C3)co1 | IC50 [4]: 80 µM |
| – | 8.4 | Cc1cc(C)c(C(=O)OCc2cc(=O)c(OC(=O)C(C)(C)C)co2)c(C)c1 | – |
| – | – | O=C(c1ccccc1)c1ccc(OC(=O)C2CCCCC2)cc1 | IC50 [4]: 20 µM |
| – | 1.5 | CCC(C)CC(=O)Oc1ccc(C(=O)c2ccc(OC(=O)CC(C)CC)cc2OC(=O)CC(C)CC)c(OC(=O)CC(C)CC)c1 (configuration not stated) | – |
| 0.13 | – | CCCCCCCCCCCCCCCCCCCC(=O)OCc1cc(=O)c(OC(=O)C(C)(C)C)co1 | – |
| – | – | CC(C)(C)C(=O)Oc1ccc(C(=O)c2ccccc2)c(OC(=O)C(C)(C)C)c1 | inhibition [5]: 62%; inhibition [6]: 32%; inhibition [7]: 10%; inhibition [8]: 14%; inhibition [9]: 10%; inhibition [10]: 36%; inhibition [11]: 12%; inhibition [12]: 9% |
| – | 1.5 | CC(CO)Cc1cc(C(=O)c2ccccc2)ccc1OC(=O)C(C)(C)C (configuration not stated) | – |
| 0.8 | – | CC(C=O)Cc1cc(C(=O)c2ccccc2)ccc1OC(=O)C(C)(C)C (configuration not stated) | – |
| – | 6.1 | CCCCCCC/C=C/CCCCCCCCC(=O)Oc1coc(COC(=O)CCCCCCC/C=C/CCCCCCCC)cc1=O | – |
| 10 | – | CC(C)(C)C(=O)Oc1ccccc1C(=O)c1ccccc1 | – |
| – | – | CC(C)(C)C(=O)Oc1coc(COC2CCOCC2)cc1=O | IC50 [4]: 43 µM |
| – | 1.5 | CC(C)(C)C(=O)Oc1ccc(C(O)c2ccc(OC(=O)C(C)(C)C)cc2)cc1 | – |
| – | – | CC(C)(C)C(=O)OCc1cc(=O)c(OC(=O)C(C)(C)C)co1 | IC50 [4]: 36 µM |

| IC50 [1] [µM] | IC50 [2] [µM] | SMILES | other results |
| --- | --- | --- | --- |
| 0.85 | – | C=C(C)Cc1cc(C(=O)c2ccccc2)ccc1OC(=O)C(C)(C)C | – |
| – | 8 | CC(C)(C)C(=O)Oc1ccccc1C(=O)c1ccccc1OC(=O)C(C)(C)C | – |
| – | 2.7 | CC(C)(C)C(=O)Oc1ccc(C(=O)c2ccc(O)cc2)cc1 | – |
| – | 1.4 | O=C(c1ccccc1)c1ccc(OC(=O)C2CC2)cc1 | – |
| 0.6 | – | CCCCCCCCCCCCC(C)(C)C(=O)OCc1cc(=O)c(OC(=O)C(C)(C)C)co1 | – |
| – | 1.9 | CC(C)(C)C(=O)Oc1coc(COC(=O)c2ccc(-c3ccccc3)cc2)cc1=O | – |
| – | – | O=C1CCc2cc(C(=O)c3ccccc3)ccc2O1 | IC50 [3]: No inhibition |
| 1.8 | – | CC(C)(C)C(=O)Oc1ccc(S(=O)(=O)c2ccc(O)cc2)cc1 | – |
| – | – | CC(=O)NC(C)(C)C(=O)Oc1ccc(C(=O)c2ccccc2)cc1 | IC50 [4]: 19 µM |
| – | – | CC1Cc2cc(C(=O)c3ccccc3)ccc2OC1=O (configuration not stated) | IC50 [3]: No inhibition |
| – | – | CC(C)(C)C(=O)Oc1ccc(S(=O)(=O)c2ccc(OC(=O)C(C)(C)C)cc2)cc1 | inhibition [5]: 56%; inhibition [6]: 40%; inhibition [7]: 29%; inhibition [8]: 29%; inhibition [9]: 14%; inhibition [10]: 39%; inhibition [11]: 29%; inhibition [12]: 8% |
| 0.46 | – | CC(C)(C)C(=O)Oc1ccc(Cc2ccc(OC(=O)C(C)(C)C)cc2)cc1 | – |
| – | 1 | CC(C)(C)C(=O)Oc1coc(COC(c2ccccc2)(c2ccccc2)c2ccccc2)cc1=O | – |
| 9 | – | CCCCCCCCCCCCCCCCCCCC(=O)OCc1cc(=O)c(O)co1 | – |
| – | 3 | CC(C)(C)C(=O)Oc1ccc(C(OC(=O)CCC(=O)O)c2ccc(OC(=O)C(C)(C)C)cc2)cc1 | – |
| 0.21 | – | CCCCCCCC/C=C/CCCCCCCCCC(=O)OCc1cc(=O)c(OC(=O)C(C)(C)C)co1 | – |
| – | 5.4 | CC(C)(C)C(=O)Oc1ccccc1C(=O)OCc1cc(=O)c(OC(=O)C(C)(C)C)co1 | – |
| – | – | CC(=O)Oc1ccc(C(=O)c2ccccc2)cc1 | IC50 [4]: 16 µM |
| – | – | CC(C(=O)O)c1cc(C(=O)c2ccccc2)ccc1OC(=O)C(C)(C)C (configuration not stated) | IC50 [4]: 12 µM |
